Rows were chosen to be rich in hits. Some 1.5% of all compounds tested hit in one or more screens of this group.
APJ agonist – agonists of human APJ apelin receptor; CHO-K1 APJ PathHunter beta-arrestin, luminescence; 0% DMSO wells, 100% apelin; activation, % at 20 µM; AID 2520; actives 0.11% (n = 330,000);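 active means activation more than six SD over the plate average, tested at 20 µM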;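 further: 0% = DMSO alone and 100% = apelin-13 at 10 nM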
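Test system – PathHunter CHO-K1 APJ (AGTRL-1) beta-arrestin reporter cells · Input – 1000 cells/well · Compound – single test compound dose, 20 µM final, 1% DMSO · Times – compound stimulation 90 min at 25 °C, detection 60 min · Technique – beta-gal luminescence · Read-out basis – APJ–arrestin association signal · Control set – negative DMSO alone, positive Apelin-13 at 10 nM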
CCR6 antagonist – antagonists of human CCR6 receptor | P51684 | CHO-K1 CCR6 PathHunter beta-arrestin, luminescence, CCL20-stimulated | inhibition, % at 20 µM | actives 0.49% (n = 340,000);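 active means compounds whose inhibition of the agonist-driven luminescence signal at 20 µM reaches about 50%, limit read from the data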;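 further: cells stimulated with CCL20 at 14 nM final; plate controls were DMSO with CCL20 for no effect and DMSO without agonist for full effect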
Target sequence (P51684 whole entry, looked up): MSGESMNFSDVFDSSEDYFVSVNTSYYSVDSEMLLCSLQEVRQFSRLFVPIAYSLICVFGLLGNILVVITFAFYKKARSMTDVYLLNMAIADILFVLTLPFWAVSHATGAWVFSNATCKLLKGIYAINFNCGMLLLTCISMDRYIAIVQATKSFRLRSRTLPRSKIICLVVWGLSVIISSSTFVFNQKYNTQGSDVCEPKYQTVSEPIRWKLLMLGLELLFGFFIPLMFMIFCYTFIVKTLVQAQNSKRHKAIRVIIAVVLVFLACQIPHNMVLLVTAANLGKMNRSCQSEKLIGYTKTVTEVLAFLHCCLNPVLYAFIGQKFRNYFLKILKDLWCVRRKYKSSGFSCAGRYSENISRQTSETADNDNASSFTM
APJ antag – antagonists of human APJ apelin receptor | P35414 | CHO-K1 APJ beta-arrestin complementation, luminescence | inhibition, % at 20 µM | actives 0.32% (n = 330,000);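 active means inhibition above about 40% at 20 µM, limit read from the data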;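 further: cells challenged with 10 nM apelin-13 agonist together with compound; plate controls were apelin-13 plus DMSO wells for no effect and DMSO wells lacking apelin-13 for full effect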
EBI2 block – blocks human EBI2 receptor beta-arrestin signaling | EBI2 beta-arrestin recruitment, luminescence, 7a,25-OHC stimulated | actives 0.81% (n = 360,000) | inhibition, % at 5 µM; in the data active means inhibition above about 38%;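 further: enzyme fragment complementation signal reports receptor beta-arrestin coupling in cells; 0% = agonist plus DMSO wells and 100% = wells without agonist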
CXCR6 block – inhibitors of human CXCR6 receptor. O00574. CHO-K1 PathHunter CXCR6 beta-arrestin, luminescence. inhibition, % at 20 µM. actives 0.36% (n = 360,000). AID 602244; in the data active means inhibition above about 34%, passing the limit was not always enough;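 further: antagonist mode with CXCL16 agonist at 10 nM final; 0% = 10 nM CXCL16 with DMSO and 100% = unstimulated wells without agonist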
Target sequence (O00574 whole entry, looked up): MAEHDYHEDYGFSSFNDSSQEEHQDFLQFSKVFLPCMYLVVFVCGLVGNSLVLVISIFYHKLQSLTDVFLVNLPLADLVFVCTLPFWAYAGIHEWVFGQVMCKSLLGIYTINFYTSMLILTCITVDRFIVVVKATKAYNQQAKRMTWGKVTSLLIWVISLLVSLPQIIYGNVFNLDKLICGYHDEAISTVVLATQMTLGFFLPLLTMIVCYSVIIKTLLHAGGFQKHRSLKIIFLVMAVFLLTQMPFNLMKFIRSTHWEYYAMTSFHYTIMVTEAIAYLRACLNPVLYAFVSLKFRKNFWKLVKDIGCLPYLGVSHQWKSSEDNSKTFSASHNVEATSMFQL
EBI2 antag conf – EBI2 (human) antagonism, single concentration confirmation; actives 29% (n = 2,400); shares compounds with EBI2 block; inhibition, % at 5 µM; EBI2 beta-arrestin luminescence, 7a,25-OHC antagonism;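 active means inhibition of at least 50%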
EBI2 agonist – EBI2 agonism counter-screen; shares compounds with EBI2 block; EBI2-expressing cells, agonist mode, luminescence, 60 min; 0% vehicle, 100% 7α,25-dihydroxycholesterol control; activation, % at 5 µM; 2,400 tested, under 10 active;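 active means activation of at least 50%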
bGal counter – beta-galactosidase inhibition counter-screen; shares compounds with EBI2 block; purified beta-galactosidase, luminescent Galacton Star, 15 min; inhibition, % at 5 µM; actives 1% (n = 2,400); AID 652176;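 active means replicate-average signal at least 3 plate SD below neutral wells, shown as high inhibition, flagging enzyme-inhibiting false positives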;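 further: 0% = DMSO wells with enzyme and 100% = wells lacking enzyme; higher means stronger loss of beta-gal luminescence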
Active calls of the source: *; . = not tested or not shown.

SMILES | APJ agonist | CCR6 antagonist | APJ antag | EBI2 block | CXCR6 block | EBI2 antag conf | EBI2 agonist | bGal counter
C/C=C/C1=CC(=O)C[C@H](c2ccc(Cl)cc2)C1 | -4 | 14 | -1 | -2 | 2 | . | . | .
NS(=O)(=O)c1ccc(NNC(=O)c2ccccc2)cc1 | 0 | -8 | -9 | -16 | 2 | . | . | .
Nc1cc(=O)nc(SCC(=O)Nc2ccccc2Cl)n1-c1ccccc1 | -1 | 2 | -2 | -1 | 6 | . | . | .
COc1ccc(-c2ccc(CN3C(C(C)C)C(=O)N(Cc4cn(CC5CCCCC5)nn4)CCS3(=O)=O)cc2)cc1OC (configuration not stated) | . | . | . | 44* | 8 | 11 | 1 | -1
c1ccc(OCCNc2nc(NCC3CC3)nc3cc(-c4ccccc4)sc23)cc1 | . | . | . | 68* | 20 | 62* | -1 | -10
COc1ccc(-c2nc(N)ncc2-c2ccccc2OC)c(O)c1 | -5 | 11 | 1 | 46* | -6 | 15 | 0 | 11
CCOC(=O)C1CCN(C2=NC(=O)/C(=C/c3ccc(Cl)cc3)S2)CC1 | -2 | -3 | 8 | 87* | 6 | 66* | 0 | 5
COn1c(-c2ccccc2)nc2c1CCc1c-2no[n+]1[O-] | 1 | 2 | 1 | -8 | 5 | . | . | .
COC(=O)C(C)Oc1ccc(Oc2nc(Cl)ccc2Cl)cc1 (configuration not stated) | -4 | -6 | 1 | 8 | 0 | . | . | .
CC1N(O)C(c2ccc(Cl)cc2Cl)N(O)C1(C)C (configuration not stated) | -1 | 46 | -5 | -3 | 4 | . | . | .
COc1ccc(OCC(O)COc2ccc(OC)cc2)cc1 | 2 | -8 | 5 | 72* | -13 | 60* | 1 | 8
COc1ccc(CCC(=O)N2CCN(C3CCCCC3)CC2)cc1 | -4 | 3 | 5 | 45* | -2 | 15 | -1 | -8
CCn1nc(NC(=O)C(C)C)c2cc3ccc(C)cc3nc21 | 0 | 3 | -8 | 1 | -7 | . | . | .
O=C(/C=C/c1ccccc1)NCCSCc1ccc(Cl)cc1 | -10 | 11 | 5 | 52* | -7 | 15 | -2 | -9
CCCCNC(=S)N/N=C1\C(=O)c2cccc3cccc1c23 | -6 | 12 | 15 | 5 | 12 | . | . | .
NC(Cc1ccc(F)cc1)c1csc(Nc2ccc(S(N)(=O)=O)cc2)n1 (configuration not stated) | . | . | . | -5 | -3 | . | . | .
CN(Cc1ccccc1)C(=O)CCC1CCN(C(=O)CCC(F)(F)F)CC1 | -2 | 5 | 5 | -2 | 2 | . | . | .
CCc1nc2ccc(C(=O)Nc3cc(-c4ccccc4)ccc3OC)cn2c1N(C)Cc1ccc(OC)cc1 | . | . | . | 45* | 13 | 0 | 0 | -6
COc1cccc(OCCNc2cc(N3CCCCC3)ccc2[N+](=O)[O-])c1 | -6 | 24 | 24 | 61* | 28 | 46 | 0 | 6
N/C(Cc1ccc(Cl)cc1)=N\OC(=O)c1ccc2ccccc2c1 | 16 | -6 | -34 | 48* | -8 | 16 | 2 | 6
CC(C)(C)OC(=O)C[C@@H]1C/C=C\C[C@H](CC(=O)N(CCO)Cc2ccccc2)C(=O)N[C@H](Cc2ccccc2)COC1=O | -1 | 16 | 0 | 10 | 4 | . | . | .
COc1cccc(C(C[N+](=O)[O-])c2c(C)[nH]n(-c3ccccc3)c2=O)c1 (configuration not stated) | 4 | 12 | -12 | -36 | 8 | . | . | .
O=C(/C=C/c1ccc(Cl)cc1)N1CCN(c2ccc(Cl)cc2[N+](=O)[O-])CC1 | -4 | 15 | 3 | 98* | 1 | 80* | 0 | 10
CN1CCN(C(=O)c2ccc(-n3cccc3)cc2)CC1 | 1 | -17 | 8 | 34* | 0 | 23 | 0 | -16
Cc1c(C(=O)Oc2cccc3ccccc23)cnn1-c1ccccc1 | -2 | 4 | -6 | 31* | -1 | 4 | 0 | 2
SMILES | APJ agonist | CCR6 antagonist | APJ antag | EBI2 block | CXCR6 block | EBI2 antag conf | EBI2 agonist | bGal counter
O=C(/C=C/c1ccc(Cl)cc1)NCCSc1ccccc1 | -7 | 15 | 9 | 60* | 3 | 31 | 1 | -10
CC(C)CCC(CCNCc1ccccn1)c1ccc(Cl)cc1 (configuration not stated) | -5 | 8 | 10 | 7 | 1 | . | . | .
Cc1ccc(OCCNC(=O)c2cccc(Oc3ccc(C(F)(F)F)cc3[N+](=O)[O-])c2)cc1 | -2 | -1 | 8 | 40* | -7 | 25 | 0 | 1
COc1ccc(C(=O)Nc2ccc(N3CCN(Cc4ccccc4)CC3)cc2)cc1 | -1 | -9 | 8 | -8 | -7 | . | . | .
Clc1ccc(-c2csc3ncnc(Cl)c23)cc1 | -3 | 12 | -2 | 9 | 4 | . | . | .
O=C(Nc1ccc2c(c1)OCO2)c1ccccc1 | -1 | 5 | 10 | 1 | -8 | . | . | .
C[C@H](NC(=O)c1nc[nH]c1C(=O)N1CCNCC1)C(=O)OC(C)(C)C | -4 | 4 | 8 | -5 | -5 | . | . | .
Cc1ccc(/C=C/C(=O)N2CCN(Cc3ccccc3)CC2)o1 | 3 | 9 | 8 | 2 | -3 | . | . | .
O=C(NCCc1c[nH]c2ccccc12)c1ccc(Cl)cc1 | 1 | 9 | 0 | 60* | 5 | 34 | -1 | -7
Clc1ccc(-c2nnc(CSc3nnc(-c4cccs4)n3Cc3ccccc3)o2)cc1 | 1 | 8 | 16 | 88* | 5 | 60* | 1 | 4
CN(c1ccccc1)S(=O)(=O)c1ccc(C(=O)N2CCN(c3ccccc3)CC2)cc1 | . | . | . | 4 | -6 | . | . | .
CCCCNc1c(-c2ccc(-c3ccc(C(C)=O)cc3)c(OC)c2)nc2cc(C)ccn12 | 2 | 18 | -4 | 67* | 14 | 52* | 1 | 6
Brc1ccc(-c2nnc3sc(CN4CCN(c5ccccc5)CC4)cn23)cc1 | 2 | -7 | -12 | 75* | -2 | 39 | 1 | 8
COc1ccc(/C=C/C(=O)NC(=S)Nc2cc3oc4ccccc4c3cc2OC)cc1 | -3 | 15 | 1 | 65* | 8 | 45 | 1 | 2
CCN(CC(=O)NCc1ccc(Cl)cc1)C(=O)c1ccc2cc(OC)ccc2c1 | 2 | 18 | 5 | 68* | 4 | 52* | 0 | -5
COc1cc2cc(C(c3nnnn3C3CCCCC3)N(C)C3CCCCC3)c(=O)[nH]c2cc1OC (configuration not stated) | -1 | -16 | 8 | 36* | 17 | 46 | 1 | -1
C[C@H](CO)N1C[C@H](C)[C@@H](CN(C)Cc2ccncc2)Oc2c(NS(=O)(=O)c3ccc(F)cc3)cccc2C1=O | -4 | 1 | -2 | -13 | 4 | . | . | .

Compound activity as filed in PubChem BioAssay.
